# Test results as given in publication PMC3561458 (Investigational new drugs, 2011).
# Legend:
# Type in all cases: in vivo, human
# [1] = tested on: advanced/metastatic solid tumors; experiment: Antitumor activity
# Summary of the method: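 Adults (≥18 y) with relapsed or refractory solid tumours and no standard therapy, ECOG 0–1, take the test compound as capsules orally once daily for 7 consecutive days in 2-week cycles (S1). Patients stay on study until progression, refusal or unacceptable toxicity. Disease is assessed by RECIST every 8 weeks and at study discontinuation.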
# Plasma pharmacokinetics = conditions: for AUC(0-t) / Cmax / Vd/F / half-life: human, plasma, oral; for Vd/F: Vz/F
# Summary of the method: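 The test compound is given orally once daily for 7 days in 2-week cycles (S1). Plasma is sampled in cycle 1 on days 1, 2, 4, 7, 8 and 9, and in cycle 2 on days 1, 4 and 7. Cycle 1 day 1 is sampled from 30 min to 24 h after dosing and day 7 from 30 min to 96 h. Parent and metabolite are measured by validated LC-MS-MS, with calibration ranges of 0.00109–1.09 and 0.00105–1.05 μM respectively.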
# [2] = tested on: patients with advanced/metastatic solid tumors; experiment: Phase I safety: adverse events
smiles,measurement,setting,value
"CNC(=O)c1nn(C)c2c1C(C)(C)Cc1cnc(Nc3ccc(N4CCN(C)CC4)cc3)nc1-2 [PHA-848125AC, N,1,4,4-tetramethyl-8-{[4-(4-methylpiperazin-1-yl)phenyl]amino}-4,5-dihydro-1H-pyrazolo [4,3-h]quinazoline-3-carboxamide]",duration of stabilization,"[1]; CRC patient, 150 mg/day, S1",55.6 weeks
same,duration of stabilization,"[1]; NSCLC patient, 200 mg/day, S1",24.6 weeks
same,objective response,[1]; S1,No objective response
same,patients discontinued for lack of efficacy,[1]; S1 N=22,81.8%
same,patients discontinued for lack of efficacy,[1]; S2 N=15,86.7%
same,duration of stabilization,"[1]; carcinoid patient, 180 mg/day, S2",29.1 weeks
same,duration of stabilization,"[1]; pancreatic adenocarcinoma patient, 180 mg/day, S2",39.3 weeks
same,CL/F,"Plasma pharmacokinetics; S1 50 mg/day, mean±SD, n=2",19.7 ± 4.35 L/h
same,CL/F,"Plasma pharmacokinetics; S1 100 mg/day, mean±SD, n=6",13.7 ± 6.49 L/h
same,CL/F,"Plasma pharmacokinetics; S1 200 mg/day, mean±SD, n=6",15.2 ± 2.44 L/h
same,CL/F,"Plasma pharmacokinetics; S1 300 mg/day, n=1",7.78 L/h
same,CL/F,"Plasma pharmacokinetics; S2 150 mg/day, mean±SD, n=4",16.4 ± 6.16 L/h
same,CL/F,"Plasma pharmacokinetics; S2 200 mg/day, mean±SD, n=3",12.7 ± 1.60 L/h
same,accumulation factor after repeated administrations,Plasma pharmacokinetics; both schedules,3
same,AUC(0-t),"Plasma pharmacokinetics; 50 mg/day, AUC0-24, S1 50 mg/day, Day 1, mean±SD, n=3",2.5 ± 0.6 µM·h
same,AUC(0-t),"Plasma pharmacokinetics; 50 mg/day, AUC0-24, S1 50 mg/day, Day 7, mean±SD, n=3",6.8 ± 2.2 µM·h
same,AUC(0-t),"Plasma pharmacokinetics; 50 mg/day, AUCt, S1 50 mg/day, Day 7, mean±SD, n=3",11.7 ± 5.4 µM·h
same,Cmax,"Plasma pharmacokinetics; 50 mg/day, S1 50 mg/day, Day 1, mean±SD, n=3",200 ± 100 nM
same,Cmax,"Plasma pharmacokinetics; 50 mg/day, S1 50 mg/day, Day 7, mean±SD, n=3",400 ± 200 nM
same,Vd/F,"Plasma pharmacokinetics; 50 mg/day, S1 50 mg/day, mean±SD, n=2",707 ± 39.8 L
same,half-life,"Plasma pharmacokinetics; 50 mg/day, t1/2,z, S1 50 mg/day, mean±SD, n=2",25.3 ± 4.18 h
same,AUC(0-t),"Plasma pharmacokinetics; 100 mg/day, AUC0-24, S1 100 mg/day, Day 1, mean±SD, n=6",6 ± 2.2 µM·h
same,AUC(0-t),"Plasma pharmacokinetics; 100 mg/day, AUC0-24, S1 100 mg/day, Day 7, mean±SD, n=6",20 ± 11 µM·h
same,AUC(0-t),"Plasma pharmacokinetics; 100 mg/day, AUCt, S1 100 mg/day, Day 7, mean±SD, n=6",43.4 ± 26.8 µM·h
same,Cmax,"Plasma pharmacokinetics; 100 mg/day, S1 100 mg/day, Day 1, mean±SD, n=6",400 ± 100 nM
same,Cmax,"Plasma pharmacokinetics; 100 mg/day, S1 100 mg/day, Day 7, mean±SD, n=6",1200 ± 500 nM
same,Vd/F,"Plasma pharmacokinetics; 100 mg/day, S1 100 mg/day, mean±SD, n=6",840 ± 550 L
same,half-life,"Plasma pharmacokinetics; 100 mg/day, t1/2,z, S1 100 mg/day, mean±SD, n=6",42.9 ± 15.9 h
same,AUC(0-t),"Plasma pharmacokinetics; 150 mg/day, AUC0-24, S1 150 mg/day, Day 1, mean±SD, n=6",8.8 ± 2.6 µM·h
same,AUC(0-t),"Plasma pharmacokinetics; 150 mg/day, AUC0-24, S1 150 mg/day, Day 7, mean±SD, n=6",25 ± 8.6 µM·h
same,AUC(0-t),"Plasma pharmacokinetics; 150 mg/day, AUC0-24, S2 150 mg/day, Day 1, mean±SD, n=4",7.2 ± 2.8 µM·h
same,AUC(0-t),"Plasma pharmacokinetics; 150 mg/day, AUC0-24, S2 150 mg/day, Day 18, mean±SD, n=4",23 ± 9.5 µM·h
same,AUC(0-t),"Plasma pharmacokinetics; 150 mg/day, AUCt, S1 150 mg/day, Day 7, mean±SD, n=6",46.5 ± 19.4 µM·h
same,AUC(0-t),"Plasma pharmacokinetics; 150 mg/day, AUCt, S2 150 mg/day, Day 18, mean±SD, n=4",54.6 ± 25.1 µM·h
same,Cmax,"Plasma pharmacokinetics; 150 mg/day, S1 150 mg/day, Day 1, mean±SD, n=6",700 ± 200 nM
same,Cmax,"Plasma pharmacokinetics; 150 mg/day, S1 150 mg/day, Day 7, mean±SD, n=6",1500 ± 500 nM
same,Cmax,"Plasma pharmacokinetics; 150 mg/day, S2 150 mg/day, Day 1, mean±SD, n=4",400 ± 100 nM
same,Cmax,"Plasma pharmacokinetics; 150 mg/day, S2 150 mg/day, Day 18, mean±SD, n=4",1200 ± 300 nM
same,Vd/F,"Plasma pharmacokinetics; 150 mg/day, S2 150 mg/day, mean±SD, n=4",1010 ± 456 L
same,half-life,"Plasma pharmacokinetics; 150 mg/day, t1/2,z, S1 150 mg/day, mean±SD, n=6",33.1 ± 9.53 h
same,half-life,"Plasma pharmacokinetics; 150 mg/day, t1/2,z, S2 150 mg/day, mean±SD, n=4",43.1 ± 10.7 h
same,AUC(0-t),"Plasma pharmacokinetics; 180 mg/day, AUC0-24, S2 180 mg/day, Day 1, mean±SD, n=4",7 ± 2.1 µM·h
same,AUC(0-t),"Plasma pharmacokinetics; 180 mg/day, AUC0-24, S2 180 mg/day, Day 18, mean±SD, n=4",17 ± 8.8 µM·h
same,AUC(0-t),"Plasma pharmacokinetics; 180 mg/day, AUCt, S2 180 mg/day, Day 18, mean±SD, n=4",35.1 ± 26.3 µM·h
same,Cmax,"Plasma pharmacokinetics; 180 mg/day, S2 180 mg/day, Day 1, mean±SD, n=4",500 ± 200 nM
same,Cmax,"Plasma pharmacokinetics; 180 mg/day, S2 180 mg/day, Day 18, mean±SD, n=4",1100 ± 500 nM
same,half-life,"Plasma pharmacokinetics; 180 mg/day, t1/2,z, S2 180 mg/day, mean±SD, n=4",23.5 ± 8.42 h
same,AUC(0-t),"Plasma pharmacokinetics; 200 mg/day, AUC0-24, S1 200 mg/day, Day 1, mean±SD, n=6",9.6 ± 3.6 µM·h
same,AUC(0-t),"Plasma pharmacokinetics; 200 mg/day, AUC0-24, S1 200 mg/day, Day 7, mean±SD, n=6",29 ± 4.5 µM·h
same,AUC(0-t),"Plasma pharmacokinetics; 200 mg/day, AUC0-24, S2 200 mg/day, Day 1, mean±SD, n=3",12 ± 6.3 µM·h
same,AUC(0-t),"Plasma pharmacokinetics; 200 mg/day, AUC0-24, S2 200 mg/day, Day 18, mean±SD, n=3",35 ± 4.6 µM·h
same,AUC(0-t),"Plasma pharmacokinetics; 200 mg/day, AUCt, S1 200 mg/day, Day 7, mean±SD, n=6",63.5 ± 9.04 µM·h
same,AUC(0-t),"Plasma pharmacokinetics; 200 mg/day, AUCt, S2 200 mg/day, Day 18, mean±SD, n=3",63.6 ± 17.5 µM·h
same,Cmax,"Plasma pharmacokinetics; 200 mg/day, S1 200 mg/day, Day 1, mean±SD, n=6",700 ± 300 nM
same,Cmax,"Plasma pharmacokinetics; 200 mg/day, S1 200 mg/day, Day 7, mean±SD, n=6",1700 ± 200 nM
same,Cmax,"Plasma pharmacokinetics; 200 mg/day, S2 200 mg/day, Day 1, mean±SD, n=3",1000 ± 400 nM
same,Cmax,"Plasma pharmacokinetics; 200 mg/day, S2 200 mg/day, Day 18, mean±SD, n=3",2500 ± 500 nM
same,Vd/F,"Plasma pharmacokinetics; 200 mg/day, S1 200 mg/day, mean±SD, n=6",721 ± 207 L
same,Vd/F,"Plasma pharmacokinetics; 200 mg/day, S2 200 mg/day, mean±SD, n=3",473 ± 68.4 L
same,half-life,"Plasma pharmacokinetics; 200 mg/day, t1/2,z, S1 200 mg/day, mean±SD, n=6",32.4 ± 4.79 h
same,half-life,"Plasma pharmacokinetics; 200 mg/day, t1/2,z, S2 200 mg/day, mean±SD, n=3",25.8 ± 1.46 h
same,AUC(0-t),"Plasma pharmacokinetics; 300 mg/day, AUC0-24, S1 300 mg/day, Day 1, n=1",23 µM·h
same,AUC(0-t),"Plasma pharmacokinetics; 300 mg/day, AUC0-24, S1 300 mg/day, Day 7, n=1",84 µM·h
same,AUC(0-t),"Plasma pharmacokinetics; 300 mg/day, AUCt, S1 300 mg/day, Day 7, n=1",168 µM·h
same,Cmax,"Plasma pharmacokinetics; 300 mg/day, S1 300 mg/day, Day 1, n=1",1200 nM
same,Cmax,"Plasma pharmacokinetics; 300 mg/day, S1 300 mg/day, Day 7, n=1",5100 nM
same,Vd/F,"Plasma pharmacokinetics; 300 mg/day, S1 300 mg/day, n=1",348 L
same,half-life,"Plasma pharmacokinetics; 300 mg/day, t1/2,z, S1 300 mg/day, n=1",31 h
same,half-life,"Plasma pharmacokinetics; half-life, terminal, overall",~33 h
same,oral absorption,"Plasma pharmacokinetics; in vivo, po",good oral absorption
same,ERG findings during treatment,[2]; S1,No abnormal ERG findings
same,doses at which DLTs≥Grade 3 were noted,[2]; S1,≥ 200 mg/day
same,"Any drug-related adverse event, CTC Grade 1–4: patients","[2]; S1 50 mg/day N=3, all cycles",3
same,"Nausea, drug-related, CTC Grade 1–4: patients","[2]; S1 50 mg/day N=3, all cycles",1
same,"Any drug-related adverse event, CTC Grade 1–4: patients","[2]; S1 100 mg/day N=6, all cycles",6
same,"Any drug-related adverse event, CTC Grade 3–4: patients","[2]; S1 100 mg/day N=6, all cycles",1
same,"Decreased Hb, drug-related, CTC Grade 1–4: patients","[2]; S1 100 mg/day N=6, all cycles",1
same,"Decreased Hb, drug-related, CTC Grade 3–4: patients","[2]; S1 100 mg/day N=6, all cycles",1
